The data set in a line: Toxicity liver stage against HepG2, at 10uM. Format: cell-based. Also on record: test concentration 10 uM, cell line HepG2-A16-CD81EGFP. Conditions: human, HepG2-A16-CD81EGFP cells; read-out: INHIBITION
The procedure, abridged:
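Uninfected HepG2-A16-CD81EGFP cells, 3 × 10^3 per well, 1536-well, plated on prespotted compound at 10 μM final, parasite-free screening media added to match infected plates; puromycin 10 μM positive, DMSO 0.5% negative; run in parallel with 48 h PbLuc assay at 37 °C, 5% CO2; viability by CellTiter-Glo luminescence, normalized to controls.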
As for `COCC1CN(Cc2ccc(C)o2)Cc2cn(C)nc21` (stereo not given), the cytotoxicity at 10 µM is -9.2%.
Regarding `CC(C)C(NC(=O)c1ccc(N2CCOCC2)nc1)c1cccs1` (stereo not given), the cytotoxicity at 10 µM is -44%.
With `CSc1ccc(CN2C[C@@H]3CC[C@@](O)(c4ccc(C)cn4)[C@@H]3C2)cc1` the figure was -15.7%; with `Cn1ccnc1C(=O)N1CCC2(CCN2Cc2ccc(F)cc2)C1` (stereo not given), -97%; with `CNS(=O)(=O)c1ccc(CNC(=O)Nc2ccccn2)s1`, -9.11%.
With `Cc1cc(C)n(CC2CCCCN2C(=O)c2sccc2C#N)n1` (stereo not given) the figure was -0.497%.
Then `c1ccc(-c2nc(CN3CCOC(Cn4cccn4)C3)cs2)cc1` (stereo not given), with 8.62%; and `CCn1nc(C(C)C)cc1C(=O)NCC1CCCN(c2ccccn2)C1` (stereo not given), with 5.65%; and `CCOCC1CC2(CCN(C(=O)C3CCSCC3)CC2)CO1` (stereo not given), with 2.5%.
Take `COCCC(=O)N1CCC2(CN(Cc3cccc(F)c3)C2)C1`: the cytotoxicity at 10 µM is -74%.
Consider `Cc1nc2c(c(NCc3ccc(-c4ccccn4)s3)n1)CCNCC2`, for which the cytotoxicity at 10 µM is -59.5%.
Then `CC(C)NC(=O)N[C@H]1C[C@@H](c2nc(-c3ccncc3)no2)N(C)C1`, with -2.8%; and `O=C(c1cccnc1)N1CCN2C[C@H](Oc3cncnc3)C[C@H]2C1`, with 8.1%.
Then `CCS(=O)(=O)NCC1CCN(c2cnccn2)CC1`, with 10.3%; and `CCS(=O)(=O)N1CCC(c2nc3ccc(-c4ccccc4)cn3n2)CC1`, with -7.41%; and `Cc1cc(C)n(C2CCCN(C(=O)c3ccc(N(C)C)nn3)C2)n1` (stereo not given), with -9.31%.
With `CCCN1CCN(c2ccc(-c3nc(C)no3)cn2)CC1` the figure was 8.95%; with `CCn1cc(C(=O)N2CCCN(c3cccnn3)CC2)c2ccccc21`, -0.418%; with `Cc1ccc(CC(=O)N2CCOC(c3nc(C)n[nH]3)C2)cn1` (stereo not given), -3.28%.
Consider `CCOc1cc(C)nc(N2CCN(C(=O)c3cnc[nH]3)CC2)n1`, for which the cytotoxicity at 10 µM is -11.8%.
With `CN(c1ccncn1)C1CC2(CCN(C(=O)Cc3cccs3)C2)C1` (stereo not given) the figure was -5.97%; with `O=c1[nH]c(NCCO)nc2c1C1(CCCCC1)Cc1ccccc1-2`, 7.11%.
Then `Cc1csc(CN2CC[C@H]3C[C@H](c4noc(C)n4)O[C@@H]3C2)n1`, with -2.97%.
Then `COc1cc(N2C[C@@H](C)[C@](O)(C3CC3)C2)nc(N)n1`, with 0.929%.
As for `CC(NCCCC#N)c1ccc(-c2ccncc2)cc1` (stereo not given), the cytotoxicity at 10 µM is -1.93%.
Regarding `Cc1nc(NC(=O)N2CCCC(C(F)(F)F)C2)nn1C` (stereo not given), the cytotoxicity at 10 µM is 9.56%.
Then `COc1ccc(-n2ccc(CNCc3ccc(OC)c(O)c3)n2)cc1`, with 0.51%; and `Cc1cnn(Cc2cccc(OCC(N)=O)c2)c1`, with -2.84%.
`Cc1cc(NCc2ccc(CO)cc2)n2nc(C)cc2n1`: the cytotoxicity at 10 µM was -7.38%.
On to `Cn1cc(CN2CCO[C@@H]3CN(C4CCCC4)C[C@@H]3C2)cn1`, for which the cytotoxicity at 10 µM was -4.8%.
Then `O=C(c1cccn1Cc1cccs1)N1CCN(C(=O)C2CC2)CC1`, with -6.59%.
As for `Cc1ccc(CS(=O)(=O)N2Cc3c(CN(C)C)nn(C)c3C2)cc1`, the cytotoxicity at 10 µM is -98.2%.
Then `O=C(CCCNC(=O)Nc1ccc(F)cc1F)Nc1cn[nH]c1`, with 9.19%.
Then `COc1ccc(CN2Cc3cnn(C)c3C(COCC3CC3)C2)cc1` (stereo not given), with 14.5%; and `Cn1cc(NC(=O)N2CCC(OCc3ccccc3)CC2)ccc1=O`, with -5.75%.
With `CN1CC(=O)N(c2ccccc2)CC12CCN(CCO)C2` (stereo not given) the figure was 3.16%; with `COc1c(C(=O)N2CCC(COCc3ccccc3)C2)c(C)nn1C` (stereo not given), 7.39%; with `Cc1nn(C)c(C)c1-c1cncc(C2CCN(S(C)(=O)=O)CC2)n1`, 8.88%.
As to `Cc1ccc2nc(C)cc(C(=O)NCc3csc(N(C)C)n3)c2c1`, the cytotoxicity at 10 µM is 1.21%.
Then `Cc1ccc(CN2CC[C@H]3[C@H]2CCN3S(=O)(=O)C2CC2)s1`, with 7.74%.
Then `CC(C)Cc1cc(C(=O)NCC(O)CN2CCCCCC2)on1` (stereo not given), with -1.53%; and `Cn1c2c(c(=O)n1C)CN(C(=O)c1cnccn1)CCC2`, with -113%; and `CC(C)(C)n1cc(C(=O)NCCCn2ccnc2)c2cccnc21`, with 0.698%.
Consider `Cc1cccc(C2(CNC(=O)C(C)NC(N)=O)CCCC2)c1` (stereo not given), for which the cytotoxicity at 10 µM was 7.19%.
With `CC1CN(C(=O)c2cc[nH]c(=O)c2)c2ccccc21` (stereo not given) the figure was 1.5%; with `Cc1ccoc1C(=O)NCCOc1ncc(Cl)cc1Cl`, 3.02%.
Then `CCc1noc(CC)c1CNC(=O)Nc1cccc(C(=O)N(C)C)c1`, with 16.4%; and `CC(C)OC(C)c1nnc(SCC(=O)O)n1-c1ccc(F)cc1F` (stereo not given), with -11.6%.
Then `CCc1nnc(CN2CCC(C3CCCCCN3C(C)=O)CC2)o1` (stereo not given), with -43%.
With `Cc1cccc(CN2CCC3(CCCN(C(=O)c4ccsc4)C3)C2=O)n1` (stereo not given), the cytotoxicity at 10 µM is -1.14%.
For the compound `CCc1ccc(CC)c(NCC(=O)N2CCCC(NC(C)=O)C2)c1` (stereo not given), the cytotoxicity at 10 µM is -5.87%.
`O=C(c1cccs1)N1CCN(C(=O)c2ncoc2-c2ccco2)CC1`: the cytotoxicity at 10 µM came to 3.82%.
With `CCc1nnc(CN2CCCC(c3cc(C(N)=O)[nH]n3)C2)o1` (stereo not given) the figure was -12.7%; with `CCC1(O)CCCN(c2nc(C(C)(C)C)nc3c2cnn3C)C1` (stereo not given), -52.9%; with `O=C(COCc1ccccc1)N1CCC(OCc2cccnc2)CC1`, 4.41%.
With `Cc1nc(C)n(CC2CN(Cc3ccccc3OC(C)C)CCO2)n1` (stereo not given) the figure was -0.248%.
Then `CCn1ccnc1CN1CCN(Cc2ccccn2)CC1C` (stereo not given), with 14.3%.
Regarding `Cc1ccc(CN(CCN(C)C)Cc2ccnn2C2CCCCO2)o1` (stereo not given), the cytotoxicity at 10 µM is 0.267%.
Then `COc1cccc(-c2nc(CC(=O)NC3(C)CCS(=O)(=O)C3)cs2)c1` (stereo not given), with 19%; and `O=C(Cc1ccc2c(c1)CCCC2)N[C@@H]1CC[C@@H](n2ccnc2)[C@@H]1O`, with -5.69%; and `Cc1nc(C)c(C(=O)NCCOc2ccc(C(F)(F)F)cn2)o1`, with 2.42%.
As to `O=C(c1cc(Cl)c2c(c1)OCO2)N1CCN(c2nccs2)CC1`, the cytotoxicity at 10 µM is -3.6%.
In the case of `CCS(=O)(=O)CC(=O)NC1(c2ccc(Cl)c(Cl)c2)CC1`, the cytotoxicity at 10 µM was -2.6%.
As to `COCCNC(=O)[C@]12COC[C@H]1CN(c1cc(OC)ncn1)C2`, the cytotoxicity at 10 µM was determined as 4.32%.
With `O=C(NCc1ccco1)[C@@H]1C[C@H]2OCC[C@H]2N(c2ncc(F)cn2)C1` the figure was -0.113%; with `Cc1ccc(S(=O)(=O)Nc2ccc(N3CCSCC3)c(C(=O)O)c2)s1`, 3.54%.
With `CC(=O)NCC(=O)N1CCC(C2CCN(Cc3ccc(Cl)cc3)C2)CC1` (stereo not given) the figure was -9.12%.
As to `CN(C)C1(C(=O)NC2CCC(Oc3ccccc3C#N)CC2)CCC1` (stereo not given), the cytotoxicity at 10 µM is 9.92%.
Then `CCN1CC(COC(=O)c2ccccc2Cl)CC1=O` (stereo not given), with -1.54%; and `Cc1[nH]ncc1CCCNC(=O)Nc1ccccc1`, with -2.2%; and `O=c1[nH]cnc2c1CCN(S(=O)(=O)c1ccc(OC(F)(F)F)cc1)C2`, with 1.61%.
In the case of `Cc1cccc(C(=O)N2C[C@H](NS(C)(=O)=O)[C@@H]3OCCC[C@@H]32)n1`, the cytotoxicity at 10 µM was -77.4%.
On to `O=C(NC[C@H]1OC[C@@H](NCc2ccc(F)cc2)[C@@H]1O)c1ccncc1`, for which the cytotoxicity at 10 µM was 7.2%.
With `Cc1ccc(C(=O)NCCS(=O)(=O)N2CCSCC2)n1C` the figure was -0.506%; with `CN(Cc1ccco1)C[C@H]1OC[C@@H]2CCN(Cc3ccncc3)C[C@@H]21`, -1.62%; with `Cc1occc1C(=O)N1CCOCC2(CCN(C3CCOCC3)C2)C1` (stereo not given), 1.47%.
Then `Cc1ccc(OCC(O)CN2CCC(Cn3cccn3)CC2)cc1` (stereo not given), with -16%; and `O=C1COc2ccc(Cl)cc2CN1CC1CC1`, with -9.2%.
Then `Cc1cc(C)c(CNC(=O)NCC(O)c2cccc(F)c2)c(=O)[nH]1` (stereo not given), with -4.37%.
With `CN(C)C(=O)Cc1ccccc1NCc1noc(-c2ccccc2)n1`, the cytotoxicity at 10 µM was 6.95%.
With `CCC(=O)Nc1ccc(F)cc1OC` the figure was -26.1%; with `COc1ccccc1Oc1ncccc1CNC(=O)C(C)N1CCCC1` (stereo not given), -5.39%.
With `Cc1ccccc1NC(=O)N1CCN(C(=O)C2CC2)[C@@H]2CS(=O)(=O)C[C@@H]21` the figure was 2.78%; with `CCc1nc2c(s1)C(N(C)C(C)=O)CCC2` (stereo not given), -11.6%.
Then `Fc1cccc(CN2CCC(c3noc(-c4ccncc4)n3)CC2)c1F`, with -6.21%; and `COc1ncccc1CNC(=O)c1cc(C)on1`, with -20.2%.
For `CCCc1noc(CN2CCCCC2Cn2cncn2)n1` (stereo not given), the cytotoxicity at 10 µM is 4.84%.
In the case of `Cc1ccsc1CN(Cc1ccccn1)CC(O)CO` (stereo not given), the cytotoxicity at 10 µM was determined as 0.773%.
With `Cc1nc(NC(=O)NCc2cccnc2NCCN(C)C)sc1C` the figure was 4.51%.
Then `COc1ncccc1CN1CC[C@]2(C[C@@H](OCc3ccccn3)CO2)C1`, with 4.96%.
Then `O=C(CN1CCc2ccccc21)NCc1ccc(Cl)cc1`, with 12.4%.
On to `Cc1ccc(C(C)N(C)CCS(=O)(=O)CCC(N)=O)cc1` (stereo not given), for which the cytotoxicity at 10 µM was -52.5%.
With `N#Cc1cccc(N2CC3(CCN(C(=O)NC4CC4)C3)CC2=O)c1` (stereo not given) the figure was -0.987%.
Then `CCS(=O)(=O)c1ccc(N2CCC(NC(=O)CCC(C)C)CC2)cc1`, with 15.7%; and `CCN(CCC(=O)OC)C(=O)c1cc(F)cc2[nH]cnc12`, with -7.37%.

(Values after ChEMBL document CHEMBL4513216, “Probing the Open Global Health Chemical Diversity Library for Multistage-Active Starting Points for Next-Generation Antimalarials” (ACS Infect Dis, 2020).)
